How the values were obtained:
[1] = AUC (0 to infinity) in healthy human at 50 mg, po administered as single dose; format: ADME, organism-based; design: dose 50 mg, time infinity, route oral; conditions: plasma
Procedure, shortened: (§1)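 Healthy male volunteers, six active plus two placebo per dose group, single oral dose in PEG solution with 200 ml water after overnight fast; breakfast 60 to 90 min post-dose. EDTA plasma sampled predose to 144 h. Assayed by validated LC-MS/MS after protein precipitation. Noncompartmental analysis, AUC by linear up/log down trapezoidal rule; Vss = CL/F·(MRTp.o. − 1/Ka).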

Homo sapiens [2] = assay: Toxicity in healthy human assessed as occurrence of constipation at 5 mg, po administered as single dose relative to control; format: organism-based; conditions: in vivo
[3] = Apparent volume of distribution at steady state in healthy human at 12.5 mg, po administered as single dose; format: ADME, organism-based; conditions: in vivo, read-out: Vss/F; procedure, shortened: as §1
[4] = AUC (0 to infinity) in healthy human at 25 mg, po administered as single dose coadministered with 100 mg of ritonavir; format: ADME, organism-based; design: dose 25 mg, route oral, time infinity; conditions: plasma
Procedure, shortened: (§2)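 Healthy male volunteers, fasted. Ritonavir 100 mg given 10 h before and again together with single oral BILR 355 in PEG solution. EDTA plasma sampled predose to 144 h. LC-MS/MS assay after protein precipitation. Noncompartmental analysis, AUC by linear up/log down trapezoidal rule; Vss = CL/F·(MRTp.o. − 1/Ka).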

[5] = Half life in healthy human at 75 mg, po administered as single dose coadministered with 100 mg of ritonavir; format: ADME, organism-based; conditions: in vivo
[6] = Mean residence time in healthy human at 62.5 mg, po administered as single dose coadministered with 100 mg of ritonavir; format: ADME, organism-based; conditions: in vivo
[7] = Half life in healthy human at 5 mg, po administered as single dose; format: ADME, organism-based; conditions: in vivo
[8] = AUC (0 to infinity) in healthy human at 12.5 mg, po administered as single dose coadministered with 100 mg of ritonavir; format: ADME, organism-based; design: dose 12.5 mg, route oral, time infinity; conditions: plasma; procedure, shortened: as §2
[9] = Drug excretion in healthy human urine assessed as unchanged drug in healthy human at 12.5 mg, po administered as single dose by high-pressure liquid chromatography-tandem mass spectrometry/mass spectrometry method; format: ADME, organism-based; conditions: read-out: Drug uptake
Procedure, shortened: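 Urine was collected by weight after one oral dose of BILR 355 in PEG solution in fasted healthy males. Intervals were predose blank, 0-6, 6-24 and 24-72 h, with the bladder voided before each. Aliquots were stored at −20°C and assayed by LC-MS/MS. fe = amount of unchanged drug excreted (Ae) as a percentage of the administered dose.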

Homo sapiens [10] = assay: Ratio of AUC (0 to infinity) in human at 75 mg, po in presence of 100 mg of ritonavir to AUC (0 to infinity) in human at 75 mg, po; format: ADME, organism-based; conditions: in vivo
Homo sapiens [11] = assay: Toxicity in healthy human assessed as occurrence of vomiting at 50 mg, po administered as single dose relative to control; format: organism-based; conditions: in vivo
[12] = AUC (0 to last) in healthy human at 62.5 mg, po administered as single dose coadministered with 100 mg of ritonavir; format: ADME, organism-based; design: dose 62.5 mg, time 0 - last, route oral; conditions: plasma; procedure, shortened: as §2
[13] = Tmax in healthy human at 5 mg, po administered as single dose coadministered with 100 mg of ritonavir; format: ADME, organism-based; conditions: in vivo
[14] = Mean residence time in healthy human at 25 mg, po administered as single dose; format: ADME, organism-based; conditions: in vivo
[15] = Apparent volume of distribution in terminal phase in healthy human at 37.5 mg, po administered as single dose coadministered with 100 mg of ritonavir; format: ADME, organism-based; conditions: in vivo, read-out: Vz/F
Procedure, shortened: (§3)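 Healthy male volunteers, fasted overnight, got one oral dose of BILR 355 in PEG solution with 200 ml water. Ritonavir 100 mg was given 10 h before and again with the dose. Plasma was sampled (EDTA) from predose to 144 h and assayed by validated LC-MS/MS. Cmax and Vz/F came from noncompartmental analysis. Vss/F = CL/F·(MRTp.o. − 1/Ka), with Ka from compartmental modelling.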

Homo sapiens [16] = assay: Toxicity in healthy human assessed as occurrence of maculopapular rash at 12.5 mg, po administered as single dose coadministered with 100 mg of ritonavir; format: organism-based; conditions: in vivo
Homo sapiens [17] = assay: Toxicity in healthy human assessed as occurrence of increase in alanine aminotransferase level at 100 mg, po administered as single dose relative to control; format: organism-based; conditions: in vivo
[18] = Apparent volume of distribution at steady state in healthy human at 12.5 mg, po administered as single dose coadministered with 100 mg of ritonavir; format: ADME, organism-based; conditions: in vivo, read-out: Vss/F; procedure, shortened: as §2
Homo sapiens [19] = assay: Toxicity in healthy human assessed as occurrence of fatigue at 50 mg, po administered as single dose coadministered with 100 mg of ritonavir; format: organism-based; conditions: in vivo
[20] = Renal clearance in healthy human at 25 mg, po administered as single dose by high-pressure liquid chromatography-tandem mass spectrometry/mass spectrometry method; format: ADME, organism-based, Kidney; conditions: in vivo, read-out: CL_renal (converted)
Homo sapiens [21] = assay: Toxicity in healthy human assessed as occurrence of palpitations at 5 mg, po administered as single dose relative to control; format: organism-based; conditions: in vivo
Homo sapiens [22] = assay: Toxicity in healthy human assessed as occurrence of frequent bowel movements at 100 mg, po administered as single dose relative to control; format: organism-based; conditions: in vivo
Homo sapiens [23] = assay: Toxicity in healthy human assessed as occurrence of abdominal pain at 25 mg, po administered as single dose relative to control; format: organism-based, Abdomen; conditions: in vivo
[24] = AUC (0 to last) in healthy human at 5 mg, po administered as single dose; format: ADME, organism-based; design: dose 5 mg, time 0 - last, route oral; conditions: plasma; procedure, shortened: as §1
Homo sapiens [25] = assay: Toxicity in healthy human assessed as occurrence of fatigue at 62.5 mg, po administered as single dose coadministered with 100 mg of ritonavir; format: organism-based; conditions: in vivo
[26] = Apparent volume of distribution at steady state in healthy human at 62.5 mg, po administered as single dose coadministered with 100 mg of ritonavir; format: ADME, organism-based; conditions: in vivo, read-out: Vss/F; procedure, shortened: as §3
Homo sapiens [27] = assay: Toxicity in healthy human assessed as occurrence of maculopapular rash at 100 mg, po administered as single dose; format: organism-based; conditions: in vivo
[28] = Apparent volume of distribution at steady state in healthy human at 50 mg, po administered as single dose coadministered with 100 mg of ritonavir; format: ADME, organism-based; conditions: in vivo, read-out: Vss/F; procedure, shortened: as §3
[29] = Cmax in healthy human at 75 mg, po administered as single dose coadministered with 100 mg of ritonavir by high-pressure liquid chromatography-tandem mass spectrometry/mass spectrometry method; format: ADME, organism-based; design: dose 75 mg, route oral; conditions: in vivo; procedure, shortened: as §3
[30] = Mean residence time in healthy human at 12.5 mg, po administered as single dose; format: ADME, organism-based; conditions: in vivo
Homo sapiens [31] = assay: Ratio of half life in human at 25 mg, po in presence of 100 mg of ritonavir to half life in human at 25 mg, po; format: ADME, organism-based; conditions: in vivo
[32] = Cmax in healthy human at 5 mg, po administered as single dose coadministered with 100 mg of ritonavir by high-pressure liquid chromatography-tandem mass spectrometry/mass spectrometry method; format: ADME, organism-based; design: dose 5 mg, route oral; conditions: in vivo; procedure, shortened: as §3
Homo sapiens [33] = assay: Toxicity in healthy human assessed as occurrence of herpes simplex at 5 mg, po administered as single dose relative to control; format: organism-based; conditions: in vivo

- AUC(0-inf) [1]: 419 ng·h/mL
- Vd/F [3]: 1460 L
- AUC(0-inf) [4]: 4340 ng·h/mL
- half-life [5]: 11.9 h
- MRT [6]: 14 h
- half-life [7]: 5.02 h
- AUC(0-inf) [8]: 1960 ng·h/mL
- dose excreted [9]: 0.212%
- Ratio (Homo sapiens [10]): 15
- AUC(0-t) [12]: 7480 ng·h/mL
- Tmax [13]: 5.71 h
- MRT [14]: 4.52 h
- Vd/F [15]: 104 L
- Vd/F [18]: 153 L
- CL renal [20]: 11.5 mL/min
- AUC(0-t) [24]: 13.6 ng·h/mL
- Vd/F [26]: 113 L
- Vd/F [28]: 125 L
- Cmax [29]: 812 ng/mL
- MRT [30]: 6.12 h
- Ratio (Homo sapiens [31]): 3.3
- Cmax [32]: 25.3 ng/mL
Structure (SMILES): CCN1c2ncc(CCOc3cc[n+]([O-])c4ccccc34)cc2C(=O)N(C)c2cccnc21 [BILR 355]
- Activity (Homo sapiens [2]): 0%
- Activity (Homo sapiens [11]): 0%
- Activity (Homo sapiens [16]): 0%
- Activity (Homo sapiens [17]): 0%
- Activity (Homo sapiens [19]): 0%
- Activity (Homo sapiens [21]): 0%
- Activity (Homo sapiens [22]): 0%
- Activity (Homo sapiens [23]): 16.7%
- Activity (Homo sapiens [25]): 0%
- Activity (Homo sapiens [27]): 0%
- Activity (Homo sapiens [33]): 16.7%

From ChEMBL document CHEMBL1629563, “Pharmacokinetic and safety evaluation of BILR 355, a second-generation nonnucleoside reverse transcriptase inhibitor, in healthy volunteers” (Antimicrob Agents Chemother, 2008)
